Test results published in ChEMBL document CHEMBL4354843, “Structure-Based Design of a Potent and Selective Covalent Inhibitor for SRC Kinase That Targets a P-Loop Cysteine” (J Med Chem, 2020).

Columns and labels:
[1] = molecular target: 5'-AMP-activated protein kinase catalytic subunit alpha-2 (Homo sapiens) (UniProt P54646); experiment: Binding affinity to wild-type human partial length AMPK alpha2 (M1 to E306 residues) expressed in bacterial expression system assessed as residual binding level at 1 uM by Kinomescan method relative to control
Chain of 5'-AMP-activated protein kinase catalytic subunit alpha-2 (Homo sapiens) (P54646 whole entry, looked up, the tested form may be a part): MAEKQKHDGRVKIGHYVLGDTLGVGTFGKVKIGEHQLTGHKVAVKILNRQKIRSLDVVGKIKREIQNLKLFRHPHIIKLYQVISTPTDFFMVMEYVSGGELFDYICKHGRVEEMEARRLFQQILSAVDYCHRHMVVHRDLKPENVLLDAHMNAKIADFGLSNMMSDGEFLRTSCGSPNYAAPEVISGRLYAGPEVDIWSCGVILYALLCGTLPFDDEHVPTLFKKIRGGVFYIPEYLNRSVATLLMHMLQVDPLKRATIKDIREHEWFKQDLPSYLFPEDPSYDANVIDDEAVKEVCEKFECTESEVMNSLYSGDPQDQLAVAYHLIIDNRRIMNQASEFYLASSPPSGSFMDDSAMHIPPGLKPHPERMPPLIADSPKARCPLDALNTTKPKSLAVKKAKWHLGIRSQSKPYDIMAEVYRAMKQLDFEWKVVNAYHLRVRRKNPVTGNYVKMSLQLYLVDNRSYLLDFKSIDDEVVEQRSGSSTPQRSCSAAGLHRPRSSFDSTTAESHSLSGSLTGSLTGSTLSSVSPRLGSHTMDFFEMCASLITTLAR

[2] = molecular target: Protein-tyrosine kinase 6 (Homo sapiens) (UniProt Q13882); experiment: Binding affinity to wild-type human partial length BRK (L166 to T451 residues) expressed in bacterial expression system assessed as residual binding level at 1 uM by Kinomescan method relative to control
[3] = molecular target: Mitotic checkpoint serine/threonine-protein kinase BUB1 (Homo sapiens) (UniProt O43683); experiment: Binding affinity to wild-type human partial length BUB1 (Q724 to K1085 residues) expressed in mammalian expression system assessed as residual binding level at 1 uM by Kinomescan method relative to control
Outline: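 KinomeScan, an active site-directed competition binding panel of 468 kinases. The test compound was at 1 μM. The readout is remaining kinase binding as a percentage of the DMSO control. Scores above 35% were treated as weak binding and not listed.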

[4] = molecular target: Citron Rho-interacting kinase (Homo sapiens) (UniProt O14578); experiment: Binding affinity to wild-type human partial length CIT (M68 to E432 residues) expressed in bacterial expression system assessed as residual binding level at 1 uM by Kinomescan method relative to control
[5] = molecular target: Casein kinase I isoform gamma-2 (Homo sapiens) (UniProt P78368); experiment: Binding affinity to wild-type human full length CSNK1G2 (M1 to K415 residues) expressed in bacterial expression system assessed as residual binding level at 1 uM by Kinomescan method relative to control
Chain of Casein kinase I isoform gamma-2 (Homo sapiens) (P78368 whole entry, looked up, the tested form may be a part, canonical isoform): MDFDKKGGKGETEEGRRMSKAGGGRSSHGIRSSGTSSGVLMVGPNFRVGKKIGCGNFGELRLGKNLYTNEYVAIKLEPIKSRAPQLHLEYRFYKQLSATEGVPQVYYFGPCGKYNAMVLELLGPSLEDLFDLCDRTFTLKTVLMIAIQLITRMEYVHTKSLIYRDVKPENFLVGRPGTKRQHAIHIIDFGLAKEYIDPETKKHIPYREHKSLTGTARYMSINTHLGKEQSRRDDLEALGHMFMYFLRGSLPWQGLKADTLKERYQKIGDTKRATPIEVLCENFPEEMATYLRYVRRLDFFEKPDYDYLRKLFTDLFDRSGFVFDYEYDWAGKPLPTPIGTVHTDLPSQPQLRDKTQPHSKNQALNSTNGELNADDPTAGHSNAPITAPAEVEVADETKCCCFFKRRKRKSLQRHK
Outline: (§1)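 Active-site-directed KinomeScan competition binding panel covering 468 kinases, compound tested at 1 μM. Each readout is the kinase signal remaining with compound, expressed as a percentage of the DMSO control. […]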

[6] = molecular target: Death-associated protein kinase 2 (Homo sapiens) (UniProt Q9UIK4); experiment: Binding affinity to wild-type human full length DAPK2 (M1 to S370 residues) expressed in bacterial expression system assessed as residual binding level at 1 uM by Kinomescan method relative to control; outline: as §1
[7] = molecular target: Receptor tyrosine-protein kinase erbB-2 (Homo sapiens) (UniProt P04626); experiment: Binding affinity to wild-type human partial length ERBB2 (K646 to V1225 residues) expressed in mammalian expression system assessed as residual binding level at 1 uM by Kinomescan method relative to control
Chain of Receptor tyrosine-protein kinase erbB-2 (Homo sapiens) (P04626 whole entry, the tested form may be a part): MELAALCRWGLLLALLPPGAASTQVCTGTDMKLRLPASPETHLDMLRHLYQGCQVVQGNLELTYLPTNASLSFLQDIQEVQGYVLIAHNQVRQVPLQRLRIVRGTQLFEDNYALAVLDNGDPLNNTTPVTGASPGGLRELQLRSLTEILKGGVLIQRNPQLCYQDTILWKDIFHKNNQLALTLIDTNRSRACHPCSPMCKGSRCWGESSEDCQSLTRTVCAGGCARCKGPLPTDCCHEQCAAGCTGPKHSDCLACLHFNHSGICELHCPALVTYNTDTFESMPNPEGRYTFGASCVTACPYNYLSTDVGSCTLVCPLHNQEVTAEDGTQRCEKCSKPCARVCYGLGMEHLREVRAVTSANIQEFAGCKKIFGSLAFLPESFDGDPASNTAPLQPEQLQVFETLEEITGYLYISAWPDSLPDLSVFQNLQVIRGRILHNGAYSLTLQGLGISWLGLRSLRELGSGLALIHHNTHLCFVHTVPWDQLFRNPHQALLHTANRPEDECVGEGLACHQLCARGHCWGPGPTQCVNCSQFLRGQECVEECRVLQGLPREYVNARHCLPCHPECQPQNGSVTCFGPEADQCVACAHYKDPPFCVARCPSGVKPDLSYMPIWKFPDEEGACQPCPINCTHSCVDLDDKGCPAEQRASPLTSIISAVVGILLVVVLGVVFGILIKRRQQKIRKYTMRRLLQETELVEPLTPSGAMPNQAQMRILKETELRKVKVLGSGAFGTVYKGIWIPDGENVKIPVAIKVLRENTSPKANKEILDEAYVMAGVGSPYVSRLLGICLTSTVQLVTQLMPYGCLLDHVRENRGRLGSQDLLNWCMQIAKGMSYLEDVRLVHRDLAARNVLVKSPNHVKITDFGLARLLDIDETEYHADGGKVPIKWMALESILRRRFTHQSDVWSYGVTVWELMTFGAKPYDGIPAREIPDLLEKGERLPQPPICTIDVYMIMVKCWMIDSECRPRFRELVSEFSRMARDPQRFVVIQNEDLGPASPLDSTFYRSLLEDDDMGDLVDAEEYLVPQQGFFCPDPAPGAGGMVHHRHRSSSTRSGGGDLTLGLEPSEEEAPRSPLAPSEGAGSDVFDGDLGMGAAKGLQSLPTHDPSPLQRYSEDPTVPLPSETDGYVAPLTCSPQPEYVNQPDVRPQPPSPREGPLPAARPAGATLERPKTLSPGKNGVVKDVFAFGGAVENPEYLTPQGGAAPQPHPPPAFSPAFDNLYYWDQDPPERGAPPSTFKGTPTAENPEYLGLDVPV
Outline: (§2)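 Active-site-directed competition binding panel of 468 kinases (KinomeScan), compound at 1 μM. The read-out is kinase remaining bound, given as a percentage of the DMSO control. […]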

[8] = system: Receptor-type tyrosine-protein kinase FLT3 (Homo sapiens), P36888 [D835H]; experiment: Binding affinity to human partial length FLT3 D835H mutant (V592 to Y969 residues) expressed in bacterial expression system assessed as residual binding level at 1 uM by Kinomescan method relative to control
Outline: (§3)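 KinomeScan active site-directed competition binding panel (468 kinases), compound tested at 1 μM. Result expressed as remaining kinase signal versus DMSO control (percent of control).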

[9] = molecular target: Vascular endothelial growth factor receptor 3 (Homo sapiens) (UniProt P35916); experiment: Binding affinity to wild-type human partial length FLT4 (E821 to E1196 residues) expressed in bacterial expression system assessed as residual binding level at 1 uM by Kinomescan method relative to control
[10] = molecular target: Mitogen-activated protein kinase kinase kinase 3 (Homo sapiens) (UniProt Q99759); experiment: Binding affinity to wild-type human partial length MAP3K3 (E320 to Y626 residues) expressed in mammalian expression system assessed as residual binding level at 1 uM by Kinomescan method relative to control
[11] = molecular target: Mitogen-activated protein kinase kinase kinase 10 (Homo sapiens) (UniProt Q02779); experiment: Binding affinity to wild-type human partial length MLK2 (V52 to W380 residues) expressed in bacterial expression system assessed as residual binding level at 1 uM by Kinomescan method relative to control
[12] = molecular target: Serine/threonine-protein kinase mTOR (Homo sapiens) (UniProt P42345); experiment: Binding affinity to wild-type human partial length MTOR (L1382 to W2549 residues) expressed in mammalian expression system assessed as residual binding level at 1 uM by Kinomescan method relative to control; outline: as §2
[13] = molecular target: Serine/threonine-protein kinase Nek2 (Homo sapiens) (UniProt P51955); experiment: Binding affinity to wild-type human partial length NEK2 (M1 to K309 residues) expressed in bacterial expression system assessed as residual binding level at 1 uM by Kinomescan method relative to control
[14] = system: Phosphatidylinositol 4,5-bisphosphate 3-kinase catalytic subunit alpha isoform (Homo sapiens), P42336 [E542K]; experiment: Binding affinity to human partial length PIK3CA E542K mutant (R108 to N1068 residues) expressed in mammalian expression system assessed as residual binding level at 1 uM by Kinomescan method relative to control; outline: as §3
Chain of Phosphatidylinositol 4,5-bisphosphate 3-kinase catalytic subunit alpha isoform (Homo sapiens), P42336 [E542K] (P42336 whole entry E542K, the tested form may be a part, canonical isoform): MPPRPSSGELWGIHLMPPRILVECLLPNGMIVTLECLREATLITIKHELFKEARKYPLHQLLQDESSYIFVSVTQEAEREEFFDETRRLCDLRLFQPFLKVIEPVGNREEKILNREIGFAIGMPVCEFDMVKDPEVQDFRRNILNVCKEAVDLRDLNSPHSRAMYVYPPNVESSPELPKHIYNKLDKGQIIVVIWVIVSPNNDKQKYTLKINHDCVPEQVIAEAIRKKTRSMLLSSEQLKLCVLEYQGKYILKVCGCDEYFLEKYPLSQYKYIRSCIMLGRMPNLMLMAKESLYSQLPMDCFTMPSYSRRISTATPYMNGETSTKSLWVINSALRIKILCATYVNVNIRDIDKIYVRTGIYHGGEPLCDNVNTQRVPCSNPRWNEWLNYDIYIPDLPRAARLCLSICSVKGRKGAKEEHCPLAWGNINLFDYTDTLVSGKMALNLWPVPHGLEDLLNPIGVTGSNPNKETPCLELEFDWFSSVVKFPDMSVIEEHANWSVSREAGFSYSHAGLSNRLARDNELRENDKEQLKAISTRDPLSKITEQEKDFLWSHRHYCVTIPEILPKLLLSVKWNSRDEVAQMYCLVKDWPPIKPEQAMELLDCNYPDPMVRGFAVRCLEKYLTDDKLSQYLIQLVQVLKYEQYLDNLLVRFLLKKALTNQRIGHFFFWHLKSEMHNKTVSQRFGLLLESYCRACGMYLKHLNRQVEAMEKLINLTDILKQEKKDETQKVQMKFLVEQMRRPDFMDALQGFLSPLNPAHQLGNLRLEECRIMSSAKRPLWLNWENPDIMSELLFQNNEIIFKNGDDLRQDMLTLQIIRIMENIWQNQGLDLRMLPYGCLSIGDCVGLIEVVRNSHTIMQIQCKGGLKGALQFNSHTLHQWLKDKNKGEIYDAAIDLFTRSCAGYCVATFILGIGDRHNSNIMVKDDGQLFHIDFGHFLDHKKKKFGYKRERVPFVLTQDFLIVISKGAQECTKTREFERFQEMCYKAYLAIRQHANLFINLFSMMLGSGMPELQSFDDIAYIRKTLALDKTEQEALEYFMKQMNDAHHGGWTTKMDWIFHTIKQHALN

[15] = molecular target: Phosphatidylinositol 4,5-bisphosphate 3-kinase catalytic subunit beta isoform (Homo sapiens) (UniProt P42338); experiment: Binding affinity to wild-type human partial length PIK3CB (P118 to S1070 residues) expressed in mammalian expression system assessed as residual binding level at 1 uM by Kinomescan method relative to control
[16] = molecular target: Phosphatidylinositol 4-kinase beta (Homo sapiens) (UniProt Q9UBF8); experiment: Binding affinity to wild-type human full length PIK4CB (M1 to M828 residues) expressed in mammalian expression system assessed as residual binding level at 1 uM by Kinomescan method relative to control
Chain of Phosphatidylinositol 4-kinase beta (Homo sapiens) (Q9UBF8 2-816 limits assumed): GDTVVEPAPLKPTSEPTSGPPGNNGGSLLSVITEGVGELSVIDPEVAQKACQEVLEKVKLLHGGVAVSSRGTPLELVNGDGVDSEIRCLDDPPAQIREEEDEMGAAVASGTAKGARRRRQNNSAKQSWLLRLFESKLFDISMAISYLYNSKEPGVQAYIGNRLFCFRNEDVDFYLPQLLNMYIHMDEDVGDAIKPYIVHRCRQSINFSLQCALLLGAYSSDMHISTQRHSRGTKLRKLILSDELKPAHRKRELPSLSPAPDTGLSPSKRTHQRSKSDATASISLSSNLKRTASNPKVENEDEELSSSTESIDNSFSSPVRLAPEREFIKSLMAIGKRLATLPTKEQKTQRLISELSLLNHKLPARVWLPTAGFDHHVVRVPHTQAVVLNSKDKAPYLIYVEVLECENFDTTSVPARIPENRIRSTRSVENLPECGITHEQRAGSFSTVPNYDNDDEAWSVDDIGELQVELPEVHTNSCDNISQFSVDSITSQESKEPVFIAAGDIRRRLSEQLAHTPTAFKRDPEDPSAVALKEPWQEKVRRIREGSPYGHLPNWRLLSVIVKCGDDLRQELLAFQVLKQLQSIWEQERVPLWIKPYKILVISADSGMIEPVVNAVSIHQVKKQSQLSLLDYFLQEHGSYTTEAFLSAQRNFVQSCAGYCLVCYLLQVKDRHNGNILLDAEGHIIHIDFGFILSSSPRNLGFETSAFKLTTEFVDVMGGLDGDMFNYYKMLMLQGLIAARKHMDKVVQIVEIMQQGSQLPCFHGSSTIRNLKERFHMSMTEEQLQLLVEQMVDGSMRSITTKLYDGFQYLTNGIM
Outline: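 Active-site-directed competition binding panel (KinomeScan) covering 468 kinases. Test agent was screened at 1 μM. The read-out is the remaining kinase signal expressed relative to a DMSO control. Scores above 35%, taken as weak binding, were not reported.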

[17] = molecular target: RAF proto-oncogene serine/threonine-protein kinase (Homo sapiens) (UniProt P04049); experiment: Binding affinity to wild-type human partial length RAF1 (I330 to T640 residues) expressed in bacterial expression system assessed as residual binding level at 1 uM by Kinomescan method relative to control
[18] = molecular target: Serine/threonine-protein kinase RIO2 (Homo sapiens) (UniProt Q9BVS4); experiment: Binding affinity to wild-type human partial length RIOK2 (M1 to D313 residues) expressed in mammalian expression system assessed as residual binding level at 1 uM by Kinomescan method relative to control
Chain of Serine/threonine-protein kinase RIO2 (Homo sapiens) (Q9BVS4 whole entry, looked up, the tested form may be a part): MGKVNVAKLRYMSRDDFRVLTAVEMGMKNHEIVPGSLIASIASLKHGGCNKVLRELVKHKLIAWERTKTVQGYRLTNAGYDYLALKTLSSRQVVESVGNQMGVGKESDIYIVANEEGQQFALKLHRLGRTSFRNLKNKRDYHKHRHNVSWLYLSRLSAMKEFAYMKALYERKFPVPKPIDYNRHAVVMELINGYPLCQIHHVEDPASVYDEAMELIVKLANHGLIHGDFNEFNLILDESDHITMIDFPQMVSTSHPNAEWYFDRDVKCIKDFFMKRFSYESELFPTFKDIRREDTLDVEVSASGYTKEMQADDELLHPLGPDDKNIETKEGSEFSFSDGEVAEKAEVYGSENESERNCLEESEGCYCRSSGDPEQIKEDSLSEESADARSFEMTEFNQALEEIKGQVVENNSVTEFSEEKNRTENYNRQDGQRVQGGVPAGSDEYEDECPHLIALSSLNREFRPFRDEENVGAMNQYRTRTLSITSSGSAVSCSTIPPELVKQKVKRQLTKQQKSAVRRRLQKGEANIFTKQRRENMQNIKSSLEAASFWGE

[19] = molecular target: Uncharacterized serine/threonine-protein kinase SBK3 (Homo sapiens) (UniProt P0C264); experiment: Binding affinity to wild-type human partial length SgK110 (L22 to R329 residues) expressed in bacterial expression system assessed as residual binding level at 1 uM by Kinomescan method relative to control
Chain of Uncharacterized serine/threonine-protein kinase SBK3 (Homo sapiens) (P0C264 whole entry, the tested form may be a part): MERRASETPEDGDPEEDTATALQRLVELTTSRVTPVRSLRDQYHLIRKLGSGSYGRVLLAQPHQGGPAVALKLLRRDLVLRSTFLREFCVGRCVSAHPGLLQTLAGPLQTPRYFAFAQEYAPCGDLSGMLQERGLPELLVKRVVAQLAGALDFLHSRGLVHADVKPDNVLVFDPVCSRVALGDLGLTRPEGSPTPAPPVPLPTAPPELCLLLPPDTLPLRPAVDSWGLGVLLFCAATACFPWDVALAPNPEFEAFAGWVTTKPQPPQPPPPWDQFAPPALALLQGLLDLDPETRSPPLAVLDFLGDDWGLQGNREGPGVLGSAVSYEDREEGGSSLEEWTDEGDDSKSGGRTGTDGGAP
Outline: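 Active site-directed competition binding panel (KinomeScan, 468 kinases). Test compound at 1 μM. Read-out is kinase binding remaining versus DMSO control, expressed as percent of control. Scores above 35% are treated as weak binding.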

[20] = molecular target: Serine/threonine-protein kinase 33 (Homo sapiens) (UniProt Q9BYT3); experiment: Binding affinity to wild-type human full length STK33 (M1 to L514 residues) expressed in bacterial expression system assessed as residual binding level at 1 uM by Kinomescan method relative to control

SMILES: C=CC(=O)Nc1ccccc1Nc1nc(Nc2ccc(N3CCN(C)CC3)cc2)ncc1C(=O)Nc1c(C)cccc1Cl
- Activity [1]: 100%
- Activity [2]: 100%
- Activity [3]: 88%
- Activity [4]: 100%
- Activity [5]: 100%
- Activity [6]: 100%
- Activity [7]: 63%
- Activity [8]: 95%
- Activity [9]: 100%
- Activity [10]: 100%
- Activity [11]: 100%
- Activity [12]: 98%
- Activity [13]: 100%
- Activity [14]: 100%
- Activity [15]: 100%
- Activity [16]: 91%
- Activity [17]: 100%
- Activity [18]: 100%
- Activity [19]: 60%
- Activity [20]: 100%
